Hits are enriched below; roughly 29% of the tested compounds scored in any of these assays.
CYP2C19 inhib – inhibitors of human CYP2C19 | P33261 | CYP2C19 Supersomes, luciferin-H EGE luminescence, 30 min | inhibition, % at 5 µM | actives 21% (n = 96,000) | AID 778;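 active means CYP2C19 inhibition above a set limit at 5 µM in the primary screen, cut at about 50% in these data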
Target sequence (P33261 whole entry, looked up): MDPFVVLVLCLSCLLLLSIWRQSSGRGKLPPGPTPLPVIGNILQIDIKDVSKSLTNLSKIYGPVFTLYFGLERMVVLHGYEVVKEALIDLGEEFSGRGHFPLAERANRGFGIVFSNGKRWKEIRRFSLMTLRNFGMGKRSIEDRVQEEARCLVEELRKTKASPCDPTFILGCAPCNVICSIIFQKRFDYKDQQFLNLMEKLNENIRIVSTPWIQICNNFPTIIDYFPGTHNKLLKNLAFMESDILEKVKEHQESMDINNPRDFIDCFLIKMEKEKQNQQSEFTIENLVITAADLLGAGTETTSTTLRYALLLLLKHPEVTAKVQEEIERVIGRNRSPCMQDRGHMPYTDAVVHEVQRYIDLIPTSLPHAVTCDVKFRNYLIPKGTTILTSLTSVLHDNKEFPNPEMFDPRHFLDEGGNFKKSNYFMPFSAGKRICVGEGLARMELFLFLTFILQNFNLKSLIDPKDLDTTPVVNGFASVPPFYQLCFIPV
Ecoli tolC – E. coli tolC mutant growth inhibition; growth inhibition, % at 10 µM (by protocol); actives 2.2% (n = 65,000); E. coli BW25113 tolC mutant growth, OD615;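 active means growth inhibition at or above a cutoff equal to the mean over every tested compound plus 3 SD, cut at about 60% in these data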;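 further: growth measured after 20 h incubation at 37 °C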
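Test system: tolC-deleted E. coli BW25113 | Medium: LB with kanamycin 50 µg/mL | Compound dosing: Single concentration, 10 µM final per compound | Schedule: 37 °C, 20 h exposure | Measured by: OD at 615 nm | Evaluation: Percent growth inhibition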
CYP2C9 activ – CYP2C9 (human) activation; activation factor at 5 µM; P11712; actives 1.4% (n = 96,000); recombinant CYP2C9, luciferin-H conversion, luminescence; hits give high values; factor 1 = untreated enzyme, 0 = blocked;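 active means activation factor of 2 or more for CYP2C9 at a 5 µM dose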
CYP2C19 activ – increases human CYP2C19 enzyme activity. AID 1025. recombinant CYP2C19, luciferin-H EGE luminescence; hits give high values; 0 = fully inhibited enzyme, 1 = untreated enzyme. 96,000 tested, under 10 active. P33261. activation factor at 5 µM;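 active means activation factor of at least 2 at 5 µM in the primary screen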
E coli WT exp – growth inhibitors of E. coli BW25113 wild type. OD600 absorbance. growth inhibition, % at 100 µM. actives 0.15% (n = 98,000). AID 710;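 active means growth inhibition above about 50% at one test dose, limit read from the data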;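 further: growth measured after 20 h incubation at 37 °C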
CYP2C9 inh – human CYP2C9 inhibition; CYP2C9 Supersomes, luciferin-H conversion, luminescence; inhibition, % at 5 µM; actives 20% (n = 96,000);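 active means blocking of liver enzyme CYP2C9 beyond about 50% at 5 µM, limit read from the data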
Each line names hits and unclear results; the compound was inactive in the other large screens.

Cc1nc(NCCO)c(C#N)c2c1COC(C)(C)C2	none
CCOCCCN1CC(C(=O)NCCc2ccc(C)cc2)CC1=O (stereo not given)	none
O=C(N1CCOCC1)N1c2ccccc2Sc2ccccc21	CYP2C19 inhib 55 (no result: Ecoli tolC)
CC1CCN(C(=S)NC(=O)C2CCCCC2)CC1	none (no result: Ecoli tolC)
O=S(=O)(c1ccc(NCC2CCCCC2)nc1)N1CCOCC1	none
COc1ccccc1CNc1nc2nc(C)cc(=O)n2[nH]1	none
CCOC(=O)C1=C(CN2CCOCC2)NC(=O)NC1c1cc(C)ccc1C (stereo not given)	none
COc1cc(C(=O)Nc2ccc3c(c2)OCCO3)ccc1OC(C)C	CYP2C19 inhib 55
CS(=O)(=O)N1CCc2cc(S(=O)(=O)N3CCN(Cc4ccc5c(c4)OCO5)CC3)ccc21	none
CCc1ccc(-c2nc(CN3CCCC(C(=O)NCCc4ccc(OC)c(OC)c4)C3)c(C)o2)cc1 (stereo not given)	CYP2C9 inh 54
O=C(CCn1c(=O)oc2ccccc21)NCCCN1CCCC1=O	none
COc1ccccc1NC(=O)c1ccc(NS(C)(=O)=O)cc1	CYP2C9 activ 3.3
CCc1ccc2c(c1)CCCN2C(=O)c1ccccc1C(=O)O	none
CCC(=O)Nc1ccc(S(=O)(=O)N2CCCCC2)cc1OC	CYP2C19 inhib 67, CYP2C9 activ 2.4 (no result: Ecoli tolC)
CCOC(=O)NC(Nc1sc2c(c1C(N)=O)CCCC2)(C(=O)OCC)C(F)(F)F (stereo not given)	none
O=C(Nc1cccc(C(F)(F)F)c1)c1n[nH]c(Cn2cncn2)n1	CYP2C9 inh 51 (no result: Ecoli tolC)
CCc1nnc(NC(=O)CSc2nc3ccccc3s2)s1	CYP2C9 inh 57.5
Cc1nc(NC(C)C)c2cnn(CCc3ccccc3)c2n1	CYP2C19 inhib 77 (no result: Ecoli tolC)
CCOC(=O)c1[nH]c2cc3c(cc2c1NC(=O)CN1CCc2ccccc2C1)OCO3	CYP2C19 inhib 68.3, CYP2C9 inh 55.4
O=C(COC(=O)C1COc2ccccc2O1)NC(=O)NC1CCCC1 (stereo not given)	none
COc1ccc(NC(=O)c2cc(S(=O)(=O)N3CCS(=O)(=O)CC3)ccc2Cl)cc1	none (no result: Ecoli tolC)
Cc1ccc(-c2ccc(/C=N\NC(=O)C3C(=O)NCC3c3ccccc3)o2)cc1Cl (stereo not given)	CYP2C9 inh 50 (no result: Ecoli tolC)
CCc1c(C)c(C#N)c2nc3ccccc3n2c1-n1nc(C)cc1C	none (no result: CYP2C19 inhib, CYP2C9 activ, CYP2C19 activ, E coli WT exp, CYP2C9 inh)
Cc1cc(=O)oc2cc(OCC(=O)N3CCc4ccccc4C3)ccc12	none
C=CCn1c(N)nc2ccccc21	none
CCOC(=O)c1ccc(N2C(=O)c3n[nH]c(C)c3C2c2ccc(OC)cc2)cc1 (stereo not given)	CYP2C19 inhib 90, CYP2C9 inh 93
COc1ccc(NC(=O)/C(=C\c2cc(OC)c(OC)cc2[N+](=O)[O-])NC(=O)c2ccccc2)cc1	none (no result: Ecoli tolC)
COC(=O)Cc1c(C)c2ccc(OCC(=O)N3CCOCC3)cc2oc1=O	none
COC(=O)Nc1ccc2c(c1)N(C(=O)CCN1CCOCC1)c1ccccc1S2	none
Cn1nc(-c2ccc(Cl)cc2)c2cc(C(=O)NCC3CCCO3)sc21 (stereo not given)	CYP2C9 inh 53
O=C(NCC1CCCO1)c1cc(-c2ccccc2)on1 (stereo not given)	CYP2C9 activ 2.6
COc1ccc(-c2n[nH]c(C)c2-c2ccc(Cl)cc2)c(O)c1	CYP2C19 inhib 63 (no result: Ecoli tolC)
Cc1ccc(S(=O)(=O)c2ccc(Oc3cccc(C)c3)cc2)cc1	CYP2C9 inh 52.7 (no result: Ecoli tolC)
Cc1cc(NC(=O)CSc2nc3ccccc3c(=O)n2C(C)c2ccccc2)no1 (stereo not given)	CYP2C19 inhib 82.4 (no result: Ecoli tolC)
Cc1cccc(CCNC(=O)c2nnc(Cc3ccc(Cl)cc3)o2)c1	none (no result: CYP2C19 inhib, CYP2C9 activ, CYP2C19 activ, E coli WT exp, CYP2C9 inh)
COc1cccc(-c2nnc(NC(=O)c3ccc(S(=O)(=O)N4CCOCC4)cc3)o2)c1	Ecoli tolC 93.8
Cc1c(O)ccc(C(=O)CN2C(=O)c3ccccc3C2=O)c1O	CYP2C19 inhib 81
COc1ccc(S(=O)(=O)N(C)CC(=O)NC2CC2)cc1	CYP2C9 activ 2.5
c1ccc(-c2cc(-c3nnc4n3N=C(c3ccc5ccccc5c3)CS4)[nH]n2)cc1	none (no result: Ecoli tolC)
N#CCSc1nnc(COc2ccc3ccccc3c2)o1	CYP2C19 inhib 56.8
COc1cc(C(=O)Oc2cccc(C=O)c2)cc(OC)c1OC	none (no result: Ecoli tolC)
CCC(CC)NC(=O)COC(=O)c1cccc(C)c1O	none (no result: Ecoli tolC)
CCOC(=O)C1CCN(C(=O)COc2ccc(Cl)cc2Cl)CC1	CYP2C19 inhib 80
Cn1c(N)c(C(=O)COC(=O)Cn2cc(C(F)(F)F)ccc2=O)c(=O)n(C)c1=O	none
O=C(c1ncc[nH]1)c1ccccc1C(=O)N1CCOCC1	none
Cc1sc2c(c1C)CN(C1CC(C)(C)NC(C)(C)C1)CN2C(=O)c1ccco1	none
O=C(COc1ccc(Br)cc1)Nc1ccc(-c2nnc(-c3ccco3)o2)cc1	CYP2C19 inhib 63.9
Cc1ccc(-n2ncc3c(=O)n(Cc4cccnc4)cnc32)cc1	none
O=C(CN1CCCCC1)Nc1ccc(S(=O)(=O)NC2CCCCC2)cc1	CYP2C9 inh 72.0
COCCNC(=O)c1cc2oc3ccccc3c2n1C	CYP2C19 inhib 90, CYP2C9 inh 79 (no result: Ecoli tolC)
CCCC(=O)Nc1ccc(NC(=O)CCc2ccccc2)cn1	none
Cc1[nH]n(C(C)(C)C)c(=O)c1Sc1ccccc1	none
Cc1ccnc(NS(=O)(=O)c2ccc(Oc3ccccc3)cc2)c1	CYP2C19 inhib 67 (no result: Ecoli tolC)
Cc1ccccc1CSc1nncn1N	none
Cc1c(CN(C)C)c2c(n1Cc1ccccc1)C(=O)c1ccc(Br)cc1-2	CYP2C19 inhib 79, CYP2C9 inh 63 (no result: Ecoli tolC)
O=C(O)C1CSC2(CCN(Cc3ccccc3)CC2)N1 (stereo not given)	none (no result: CYP2C19 inhib, CYP2C9 activ, CYP2C19 activ, E coli WT exp, CYP2C9 inh)
COc1ccc(C2=CSC(/N=C/c3ccc(F)cc3)=NN2)cc1	none (no result: Ecoli tolC)
Cc1nc2ccccc2c2c1C(=O)N(C(C)C)C2=O	CYP2C19 inhib 70.3
CCCn1c2ccc(/C(C)=N\O)cc2c2cc(/C(C)=N/O)ccc21	none (no result: Ecoli tolC)
CCOC(=O)c1c(C)[nH]c(C)c1C(=O)COC(=O)[C@@H](NC(=O)c1ccccc1OCC)C(C)C	CYP2C19 inhib 100, CYP2C9 inh 98 (no result: Ecoli tolC)
Cn1c2c(c(=O)n(C)c1=O)C(C(F)(F)F)(C(F)(F)F)N=C(c1ccccc1Cl)N2	CYP2C9 inh 73 (no result: Ecoli tolC)
Cc1ccnc2nc(C(=O)Nc3ccc(N4CCOCC4)cc3)nn12	CYP2C19 inhib 54 (no result: Ecoli tolC)
Cc1ccc(S(=O)(=O)N2CC3(C)CN(S(=O)(=O)c4ccc(C)cc4)CC(C)(C2)C3)cc1	none (no result: Ecoli tolC)
COc1ccc(NC(=O)CSc2nc3ccccc3c(=O)n2CCNC(C)=O)c(OC)c1	CYP2C9 inh 51
COc1cccc(OC)c1C(=O)N1CCN(Cc2ccc3c(c2)OCO3)CC1	CYP2C19 inhib 57, CYP2C9 inh 61
CC(C)Cc1nnc(NC(=O)CSc2nc(N)cc(=O)[nH]2)s1	none (no result: Ecoli tolC)

Source: PubChem (several laboratories)
